Reference: ChEMBL document CHEMBL1148795 (J Med Chem, 2007)
Calls of active or inactive are those of the source. The rule behind the calls is not given here.

Assays:
[1] = Cytotoxicity against human MT4 cells by MTT assay; format: cell-based
[2] = test system: Human immunodeficiency virus 1; assay: Antiviral activity against HIV1 RF in human CEM-SS cells by XTT assay; format: functional, organism-based; conditions: for EC50: Human immunodeficiency virus 1, RF
[3] = test system: Human immunodeficiency virus 2; assay: Antiviral activity against HIV2 ROD in human MT4 cells by MTT assay
[4] = Metabolic stability in rat plasma; format: ADME, cell-free
Method in brief: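 Compounds were incubated in reconstituted rat plasma (two lots, checked with a control compound), with 1,1-diphenylethylene as internal standard. Aliquot supernatants were analysed by HPLC with UV detection. Half-lives came from regression fits of concentration versus time and were averaged over at least two replicates.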

[5] = test system: Human immunodeficiency virus 1; assay: Antiviral activity against HIV1 3B in human MT4 cells by MTT assay; conditions: for EC50: Human immunodeficiency virus 1, 3B
[6] = Cytotoxicity against human CEM-SS cells by MTT assay; format: cell-based
[7] = test system: Human immunodeficiency virus 1; assay: Antiviral activity against HIV1 with RT Y181C mutation; format: functional, organism-based
Method in brief: (§1)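 Cytoprotection assay in CEM-SS cells infected with HIV-1 strains engineered to carry the NNRTI-resistance RT mutation (K103N or Y181C). Activity is expressed as the EC50 for protection of the cells from virus-induced cytopathic effect.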

[8] = target: Human immunodeficiency virus type 1 reverse transcriptase (Human immunodeficiency virus 1, UniProt Q72547); assay: Inhibition of HIV1 reverse transcriptase
[9] = test system: Human immunodeficiency virus 1; assay: Antiviral activity against HIV1 with RT K103N mutation; format: functional, organism-based; method in brief: as §1

| Structure (SMILES) | CC50 [1] | EC50 [2] | Activity [3] | half-life [4] | EC50 [5] | CC50 [6] | EC50 [7] | IC50 [8] | EC50 [9] | Activity [2] | Activity [5] |
| --- | --- | --- | --- | --- | --- | --- | --- | --- | --- | --- | --- |
| COc1c(C)cc(/C(=C\CCCc2nnc(C)o2)c2cc(C)c3onc(OC)c3c2)cc1C(=O)SC | 7000 nM | 50 nM | inactive | 14.4 h | 140 nM | 5700 nM | > 100000 nM | 470 nM | 400 nM |  |  |
| COC(=O)c1cc(/C(=C\CCc2nnc(C)o2)c2cc(C)c3onc(OC)c3c2)cc(C)c1OC | 6400 nM | 360 nM | inactive | 5.52 h | 420 nM | 2800 nM | > 100000 nM | 390 nM | 800 nM |  |  |
| COC(=O)c1cc(/C(=C\CCc2nnc(C)o2)c2cccc(C#N)c2)cc(C)c1OC | 8100 nM |  | inactive | 1.89 h |  | 4500 nM | > 100000 nM | 29000 nM | > 50000 nM | inactive | inactive |
